Test results taken from publication PMC3177239 (The Biochemical journal, 2011).

Experiments:
[1] = system: pig tracheal submucosal glands; test: Pig tracheal submucosal glands fluid secretion
Outline: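 Pig tracheas collected within 1 h postmortem into ice-cold Krebs-Ringer bicarbonate buffer (1 μM indomethacin) gassed with 95% O2/5% CO2. Serosal side bathed at 37 °C. Agents were diluted in warm gassed buffer and added serosally after basal secretion was recorded. Carbachol 10 μM was added at the end to confirm viability. Rate was taken as the volume-vs-time slope (R² > 0.8): 10-min basal, 25-min stimulated. 11 pigs, 11–43 glands, mean ± s.e.m.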

[2] = system: cAMP levels in Calu-3 cells; test: Ratiometric FRET cAMP measurement; assay type: cell-based; conditions: CO-068 50 μM or FSK 10 μM added after baseline
Outline: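 Calu-3 cells were transiently transfected (Lipofectamine) with the CFP-EPAC-YFP sensor and grown on glass-bottom dishes. Cells were washed twice and held in HBSS, in the dark at room temperature, on an inverted microscope. After baseline, time-lapse images were taken every 1 min (100–300 ms exposure) with an EM-CCD camera. The background-subtracted CFP/FRET emission ratio came from 10–20 regions in 3–5 cells. n = 4–5 separate experiments, mean ± s.e.m.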

Row | Compound | Effect on FSK-induced fluid secretion ([1]; CFTRinh-172 50 μM plus FSK 10 μM) | Increase in mean fluid secretion rate compared to basal secretion rate ([1]; FSK 10 μM or CO-068 50 μM, over 25 min) [fold] | Increase in cAMP levels (CFP/FRET emission ratio) [2] [fold]
1 | O=C(O)c1ccc(/C=C2\SC(=S)N(c3cccc(C(F)(F)F)c3)C2=O)cc1 [CFTRinh-172] | markedly inhibited | – | –
2 | C=C[C@@]1(C)CC(=O)[C@]2(O)[C@@]3(C)[C@@H](O)CCC(C)(C)[C@@H]3[C@H](O)[C@H](OC(C)=O)[C@@]2(C)O1 [FSK, forskolin] | – | 5 | 1.5
